According to ChEMBL document CHEMBL2440039, “Synthesis and pharmacological evaluation of novel N-aryl-3,4-dihydro-1'H-spiro[chromene-2,4'-piperidine]-1'-carboxamides as TRPM8 antagonists” (Bioorg Med Chem, 2013):

Experiments:
[1] = test system: Rattus norvegicus; assay: AUC (0 to t) in Sprague-Dawley rat at 10 mg/kg, po; type: ADME, organism-based, Plasma; design: dose 10 mg/kg, route oral; conditions: in vivo
How it was run: (§1)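 Male SD rats (180–220 g, n=3), fasted overnight, single oral gavage dose as suspension in 1% Tween 80 / 0.5% w/v methyl cellulose in water. Blood (K2EDTA) drawn 0.5–24 h post dose. Plasma taken by liquid–liquid extraction with internal standard and measured by achiral LC/MS/MS. Values given as mean ± SD.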

[2] = test system: Mus musculus; assay: Inhibition of oxaliplatin-induced peripheral neuropathic pain in po dosed acetone spray-induced cold allodynia C57/BL6 mouse model assessed as inhibition of nocifensive paw licking behavior; type: functional, organism-based
How it was run: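 Male C57/BL6 mice (20–30 g) given oxaliplatin 3 mg/kg ip in 5% glucose and tested for cold allodynia 3 days later. Compound given po (3, 10, 30 mg/kg) 30 min before acetone spray, vehicle 0.5% MC. Nocifensive paw licking recorded. One-way ANOVA with Bonferroni test.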

[3] = test system: Rattus norvegicus; assay: Inhibition of acetone spray-induced cold allodynia in Sprague-Dawley rat chronic constriction injury model at 10 mg/kg, po after 3 hrs; type: functional
How it was run: (§2)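 Male SD rats (160–200 g) with sciatic nerve chronic constriction injury under ketamine/xylazine, tested 7 days later at 21 ± 0.5 °C. Oral dose, vehicle 0.5% MC. Acetone 100 µl sprayed on ipsilateral paw, repeated 3–5 times at 5 min intervals. Flinches and licking counted over 2 min at 0, 0.5, 1, 2 and 3 h, scored clinically.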

[4] = target: Transient receptor potential cation channel subfamily M member 8 (Rattus norvegicus, UniProt Q8R455); assay: Antagonist activity at rat TRPM8 by 45Ca2+ uptake assay
[5] = Metabolic stability in Beagle dog liver microsomes assessed as compound remaining at 1 uM after 60 mins by LC/MS/MS analysis; type: ADME, Canis lupus familiaris, Microsome; conditions: read-out: Stability
How it was run: (§3)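 Liver microsomes (1.0 mg/mL protein) from male CD1 mouse, Wistar rat, Beagle dog, Cynomolgus monkey, or pooled human. Test item 1.0 µM in KH2PO4 buffer pH 7.4 with 2.0 mM NADPH (final) at 37 °C for 60 min, stopped with TBME. Extract read by LC/MS/MS as area ratio to internal standard. Percent remaining is 60 min relative to 0 min.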

[6] = Cmax in Sprague-Dawley rat at 10 mg/kg, po; type: ADME, organism-based; design: dose 10 mg/kg, route oral; conditions: in vivo; how it was run: as §1
[7] = Metabolic stability in human liver microsomes assessed as compound remaining at 1 uM after 60 mins by LC/MS/MS analysis; type: ADME, Microsome; conditions: read-out: Stability; how it was run: as §3
[8] = target: T1, Transient receptor potential cation channel subfamily V member 3 (Homo sapiens) (UniProt Q8NET8); assay: Antagonist activity at human TRPV3 expressed in CHO cells assessed as inhibition of 2APB-induced 45Ca2+ uptake at 1 uM incubated for 10 mins prior to 2APB-challenge measured after 2 to 5 mins by liquid scintillation counting analysis; type: cell-based
T1 sequence (whole entry): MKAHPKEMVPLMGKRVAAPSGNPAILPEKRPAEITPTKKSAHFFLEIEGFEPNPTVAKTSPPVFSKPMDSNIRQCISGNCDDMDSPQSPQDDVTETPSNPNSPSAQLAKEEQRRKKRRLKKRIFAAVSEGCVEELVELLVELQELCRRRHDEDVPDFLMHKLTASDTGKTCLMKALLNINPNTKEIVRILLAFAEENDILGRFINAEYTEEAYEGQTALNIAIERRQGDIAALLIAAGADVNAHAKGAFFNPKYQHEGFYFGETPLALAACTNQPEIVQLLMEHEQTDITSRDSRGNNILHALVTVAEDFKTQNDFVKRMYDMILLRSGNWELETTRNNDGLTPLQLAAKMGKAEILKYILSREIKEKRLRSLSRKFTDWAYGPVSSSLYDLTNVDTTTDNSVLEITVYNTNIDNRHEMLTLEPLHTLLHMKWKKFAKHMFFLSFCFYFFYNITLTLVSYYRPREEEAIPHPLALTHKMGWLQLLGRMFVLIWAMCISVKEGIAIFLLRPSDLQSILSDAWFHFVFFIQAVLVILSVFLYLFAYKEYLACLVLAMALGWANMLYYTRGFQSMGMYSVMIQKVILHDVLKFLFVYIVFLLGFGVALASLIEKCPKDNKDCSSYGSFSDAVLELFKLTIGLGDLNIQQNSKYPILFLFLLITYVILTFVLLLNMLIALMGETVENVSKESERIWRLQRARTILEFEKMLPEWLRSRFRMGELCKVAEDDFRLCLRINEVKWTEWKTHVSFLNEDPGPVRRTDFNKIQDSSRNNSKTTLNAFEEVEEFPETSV
How it was run: (§4)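 CHO cells stably expressing human TRPA1, TRPV1, TRPV3 or TRPV4. Temperature 30 °C for TRPV1, 32 °C for TRPV3, 25 °C for TRPV4 and TRPA1. Compound preincubated 10 min, then 45Ca2+ (5 µCi/mL final) and agonist added. Wash after 2–5 min, lyse, scintillation count. TRPV1 IC50 from six-point curves in at least two experiments. TRPA1, TRPV3 and TRPV4 run in duplicate as % inhibition at 1.0 µM.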

[9] = test system: Rattus norvegicus; assay: Inhibition of acetone spray-induced cold allodynia in Sprague-Dawley rat chronic constriction injury model at 10 mg/kg, po after 0.5 hrs; type: functional; how it was run: as §2
[10] = Metabolic stability in Wistar rat liver microsomes assessed as compound remaining at 1 uM after 60 mins by LC/MS/MS analysis; type: ADME, Microsome; conditions: read-out: Stability; how it was run: as §3
[11] = target: Transient receptor potential cation channel subfamily A member 1 (Homo sapiens) (UniProt O75762); assay: Antagonist activity at human TRPA1 expressed in CHO cells assessed as inhibition of allyl isothiocyanate-induced 45Ca2+ uptake at 1 uM incubated for 10 mins prior to allyl isothiocyanate-challenge measured after 2 to 5 mins by liquid scintillation counting analysis; type: cell-based; how it was run: as §4
[12] = test system: Mus musculus; assay: Inhibition of oxaliplatin-induced peripheral neuropathic pain in acetone spray-induced cold allodynia C57/BL6 mouse model assessed as inhibition of nocifensive paw licking behavior at 30 mg/kg, po; type: functional
How it was run: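 Male C57/BL6 mice (20–30 g) received oxaliplatin (3 mg/kg ip, in 5% glucose, 10 ml/kg) and were tested for cold allodynia 3 days later. Compound was dosed po 30 min before acetone spray, with 0.5% MC as vehicle. Nocifensive paw licking/flicking was scored. Analysis was one-way ANOVA with Bonferroni versus vehicle.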

[13] = target: Transient receptor potential cation channel subfamily V member 4 (Homo sapiens) (UniProt Q9HBA0); assay: Antagonist activity at human TRPV4 expressed in CHO cells assessed as inhibition of 4alphaPDD-induced 45Ca2+ uptake at 1 uM incubated for 10 mins prior to 4alphaPDD-challenge measured after 2 to 5 mins by liquid scintillation counting analysis; type: cell-based; how it was run: as §4
[14] = Tmax in Sprague-Dawley rat at 10 mg/kg, po; type: ADME, organism-based; design: dose 10 mg/kg, route oral; conditions: in vivo; how it was run: as §1
[15] = target: Transient receptor potential cation channel subfamily V member 1 (Homo sapiens, UniProt Q8NER1); assay: Antagonist activity at human TRPV1 expressed in CHO cells assessed as inhibition of capsaicin-induced 45Ca2+ uptake incubated for 10 mins prior to capsaicin-challenge measured after 2 to 5 mins by liquid scintillation counting analysis; type: cell-based; how it was run: as §4
[16] = test system: Rattus norvegicus; assay: Inhibition of acetone spray-induced cold allodynia in Sprague-Dawley rat chronic constriction injury model at 10 mg/kg, po after 2 hrs; type: functional; how it was run: as §2
[17] = test system: Rattus norvegicus; assay: Inhibition of acetone spray-induced cold allodynia in Sprague-Dawley rat chronic constriction injury model at 10 mg/kg, po after 1 hr; type: functional; how it was run: as §2
[18] = test system: Mus musculus; assay: Inhibition of icilin-induced wet dog shakes in C57/BL6 mouse at 30 mg/kg, po administered 30 mins prior to icilin-challenge measured for 30 mins; type: functional
How it was run: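 Male C57/BL6 mice (20–30 g) acclimatized in a bell jar 10 min daily for 3 days. Icilin 30 mg/kg ip in 20% DMSO / 1% Tween 80. Compound given po 30 min before icilin, vehicle 0.5% MC. Wet dog shakes counted for 30 min after icilin. One-way ANOVA with Bonferroni test.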

[19] = Metabolic stability in CD-1 mouse liver microsomes assessed as compound remaining at 1 uM after 60 mins by LC/MS/MS analysis; type: ADME, Microsome; conditions: read-out: Stability; how it was run: as §3
[20] = test system: Rattus norvegicus; assay: Drug uptake in Sprague-Dawley rat at 10 mg/kg, po up to 8 hrs; type: ADME, organism-based; design: dose 10 mg/kg, route oral; conditions: in vivo; how it was run: as §1
[21] = target: Transient receptor potential cation channel subfamily M member 8 (Homo sapiens, UniProt Q7Z2W7); assay: Antagonist activity at human TRPM8 expressed in CHO cells assessed as inhibition of icilin-induced 45Ca2+ uptake incubated for 10 mins prior to icilin-challenge measured after 4 mins by liquid scintillation counting analysis; type: cell-based
How it was run: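 CHO cells stably expressing human TRPM8 in DMEM F-12 with 10% FBS and G418, seeded overnight. Assay buffer is DMEM F12 with 0.1% BSA and 1.8 mM CaCl2, run at 25 °C. Compound added 10 min before 45Ca2+ (5 µCi/mL final) and icilin. Wash after 4 min, lyse, count cpm. IC50 from six-point curves by nonlinear regression, at least two independent experiments.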

[22] = Metabolic stability in cynomolgus monkey liver microsomes assessed as compound remaining at 1 uM after 60 mins by LC/MS/MS analysis; type: ADME, Macaca fascicularis, Microsome; conditions: read-out: Stability; how it was run: as §3

Transient receptor potential cation channel subfamily M member 8 (Rattus norvegicus, UniProt Q8R455), sequence (Q8R455 whole entry): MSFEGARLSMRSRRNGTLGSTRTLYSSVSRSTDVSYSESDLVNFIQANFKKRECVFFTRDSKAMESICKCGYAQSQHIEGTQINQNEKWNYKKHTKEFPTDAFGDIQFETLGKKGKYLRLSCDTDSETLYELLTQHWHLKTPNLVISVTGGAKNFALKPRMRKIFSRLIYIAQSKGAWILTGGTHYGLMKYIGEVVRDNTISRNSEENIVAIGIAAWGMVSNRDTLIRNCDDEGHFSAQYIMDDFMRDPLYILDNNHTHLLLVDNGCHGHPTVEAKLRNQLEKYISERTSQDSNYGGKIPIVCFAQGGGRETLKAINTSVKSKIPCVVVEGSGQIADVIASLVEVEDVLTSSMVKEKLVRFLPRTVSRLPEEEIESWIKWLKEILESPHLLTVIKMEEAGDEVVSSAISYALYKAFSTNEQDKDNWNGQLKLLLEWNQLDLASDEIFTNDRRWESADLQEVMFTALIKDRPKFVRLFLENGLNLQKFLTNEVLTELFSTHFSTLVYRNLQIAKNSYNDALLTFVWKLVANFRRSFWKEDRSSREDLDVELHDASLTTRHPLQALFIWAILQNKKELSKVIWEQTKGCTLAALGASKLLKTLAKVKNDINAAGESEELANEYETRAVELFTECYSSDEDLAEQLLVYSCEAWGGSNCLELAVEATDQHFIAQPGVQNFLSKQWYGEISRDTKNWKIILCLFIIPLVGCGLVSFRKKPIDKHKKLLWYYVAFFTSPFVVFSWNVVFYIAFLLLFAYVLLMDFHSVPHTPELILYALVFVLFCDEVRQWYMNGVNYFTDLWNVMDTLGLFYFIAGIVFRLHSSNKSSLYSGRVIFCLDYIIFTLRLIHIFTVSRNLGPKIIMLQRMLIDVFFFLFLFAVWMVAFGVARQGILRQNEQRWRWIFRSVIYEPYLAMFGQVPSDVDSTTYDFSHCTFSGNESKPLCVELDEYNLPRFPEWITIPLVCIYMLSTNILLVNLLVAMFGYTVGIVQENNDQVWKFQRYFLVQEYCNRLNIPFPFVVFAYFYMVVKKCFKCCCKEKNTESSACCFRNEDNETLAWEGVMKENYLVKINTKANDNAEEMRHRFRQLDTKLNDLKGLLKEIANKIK
Transient receptor potential cation channel subfamily V member 1, sequence (Q8NER1 whole entry): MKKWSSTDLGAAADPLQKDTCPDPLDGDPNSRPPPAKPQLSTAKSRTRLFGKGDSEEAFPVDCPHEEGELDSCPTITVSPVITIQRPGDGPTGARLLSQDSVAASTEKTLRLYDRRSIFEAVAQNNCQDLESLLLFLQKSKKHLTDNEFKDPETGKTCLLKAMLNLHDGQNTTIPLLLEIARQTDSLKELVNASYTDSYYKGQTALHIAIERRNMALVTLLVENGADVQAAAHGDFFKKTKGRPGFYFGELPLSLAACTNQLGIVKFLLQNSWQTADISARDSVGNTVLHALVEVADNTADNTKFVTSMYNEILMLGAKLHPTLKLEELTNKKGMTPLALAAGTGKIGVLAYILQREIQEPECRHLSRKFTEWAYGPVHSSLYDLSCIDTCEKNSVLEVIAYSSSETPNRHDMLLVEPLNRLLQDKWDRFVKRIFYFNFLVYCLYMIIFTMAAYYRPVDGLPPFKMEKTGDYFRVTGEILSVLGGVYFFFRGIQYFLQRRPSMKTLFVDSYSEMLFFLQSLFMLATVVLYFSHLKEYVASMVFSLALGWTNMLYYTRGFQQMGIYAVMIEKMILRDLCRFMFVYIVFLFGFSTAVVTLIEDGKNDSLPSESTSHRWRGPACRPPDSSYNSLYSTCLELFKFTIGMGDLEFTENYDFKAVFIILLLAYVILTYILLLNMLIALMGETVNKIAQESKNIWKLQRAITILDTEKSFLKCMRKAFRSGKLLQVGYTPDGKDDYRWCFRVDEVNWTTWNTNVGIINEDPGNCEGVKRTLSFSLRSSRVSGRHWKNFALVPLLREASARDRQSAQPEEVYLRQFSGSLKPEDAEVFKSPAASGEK
Transient receptor potential cation channel subfamily V member 4 (Homo sapiens), sequence (Q9HBA0 whole entry): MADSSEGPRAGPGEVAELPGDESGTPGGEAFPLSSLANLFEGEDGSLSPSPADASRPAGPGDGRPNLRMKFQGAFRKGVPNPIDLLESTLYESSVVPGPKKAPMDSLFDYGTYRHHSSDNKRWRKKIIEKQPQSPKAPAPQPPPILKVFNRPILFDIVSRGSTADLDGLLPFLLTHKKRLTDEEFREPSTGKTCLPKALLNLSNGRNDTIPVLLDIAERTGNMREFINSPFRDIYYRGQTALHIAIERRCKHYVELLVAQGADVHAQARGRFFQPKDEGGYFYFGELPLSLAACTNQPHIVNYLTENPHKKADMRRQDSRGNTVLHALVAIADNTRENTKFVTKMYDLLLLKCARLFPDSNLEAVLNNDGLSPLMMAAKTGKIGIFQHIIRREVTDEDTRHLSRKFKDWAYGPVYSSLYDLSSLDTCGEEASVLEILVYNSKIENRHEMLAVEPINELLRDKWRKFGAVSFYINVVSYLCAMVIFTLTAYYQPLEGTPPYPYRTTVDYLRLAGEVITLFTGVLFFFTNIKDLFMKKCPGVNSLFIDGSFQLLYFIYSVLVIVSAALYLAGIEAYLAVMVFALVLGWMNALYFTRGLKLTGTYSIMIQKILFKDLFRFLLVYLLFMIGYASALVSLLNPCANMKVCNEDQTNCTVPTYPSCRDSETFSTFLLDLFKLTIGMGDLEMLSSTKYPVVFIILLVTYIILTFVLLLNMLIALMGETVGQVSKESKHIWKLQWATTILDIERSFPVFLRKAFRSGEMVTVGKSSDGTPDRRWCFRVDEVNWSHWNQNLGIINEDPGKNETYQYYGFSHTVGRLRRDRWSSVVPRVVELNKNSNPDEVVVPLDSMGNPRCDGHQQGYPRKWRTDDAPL
Transient receptor potential cation channel subfamily M member 8 (Homo sapiens, UniProt Q7Z2W7), sequence (Q7Z2W7 whole entry): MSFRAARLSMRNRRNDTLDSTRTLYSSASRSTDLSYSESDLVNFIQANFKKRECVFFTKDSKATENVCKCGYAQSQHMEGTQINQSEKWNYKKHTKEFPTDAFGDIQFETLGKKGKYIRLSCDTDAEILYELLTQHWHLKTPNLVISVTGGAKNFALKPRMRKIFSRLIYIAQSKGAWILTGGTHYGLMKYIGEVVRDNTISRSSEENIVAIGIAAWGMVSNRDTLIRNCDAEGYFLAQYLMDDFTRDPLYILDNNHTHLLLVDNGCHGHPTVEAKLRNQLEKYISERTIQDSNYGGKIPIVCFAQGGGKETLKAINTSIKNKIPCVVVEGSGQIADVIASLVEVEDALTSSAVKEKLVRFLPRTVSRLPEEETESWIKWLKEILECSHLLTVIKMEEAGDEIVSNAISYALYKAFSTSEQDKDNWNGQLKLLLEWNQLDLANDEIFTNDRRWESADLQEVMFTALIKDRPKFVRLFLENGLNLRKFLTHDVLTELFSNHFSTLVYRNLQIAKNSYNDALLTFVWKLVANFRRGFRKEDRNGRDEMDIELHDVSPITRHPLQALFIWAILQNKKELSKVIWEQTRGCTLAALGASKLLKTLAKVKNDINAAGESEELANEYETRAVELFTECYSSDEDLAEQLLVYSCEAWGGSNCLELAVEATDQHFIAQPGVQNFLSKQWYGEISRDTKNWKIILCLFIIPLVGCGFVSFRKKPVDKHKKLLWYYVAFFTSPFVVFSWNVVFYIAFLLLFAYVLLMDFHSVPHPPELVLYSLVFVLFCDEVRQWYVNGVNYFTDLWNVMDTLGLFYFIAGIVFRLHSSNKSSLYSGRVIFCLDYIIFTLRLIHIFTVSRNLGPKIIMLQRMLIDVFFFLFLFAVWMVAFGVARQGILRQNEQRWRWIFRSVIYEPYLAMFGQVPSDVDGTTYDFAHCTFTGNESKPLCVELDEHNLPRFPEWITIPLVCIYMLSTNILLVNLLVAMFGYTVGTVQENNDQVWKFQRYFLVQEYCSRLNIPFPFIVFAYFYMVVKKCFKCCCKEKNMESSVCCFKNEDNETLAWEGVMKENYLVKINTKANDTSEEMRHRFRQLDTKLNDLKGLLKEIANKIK
Transient receptor potential cation channel subfamily A member 1 (Homo sapiens), sequence (O75762 whole entry): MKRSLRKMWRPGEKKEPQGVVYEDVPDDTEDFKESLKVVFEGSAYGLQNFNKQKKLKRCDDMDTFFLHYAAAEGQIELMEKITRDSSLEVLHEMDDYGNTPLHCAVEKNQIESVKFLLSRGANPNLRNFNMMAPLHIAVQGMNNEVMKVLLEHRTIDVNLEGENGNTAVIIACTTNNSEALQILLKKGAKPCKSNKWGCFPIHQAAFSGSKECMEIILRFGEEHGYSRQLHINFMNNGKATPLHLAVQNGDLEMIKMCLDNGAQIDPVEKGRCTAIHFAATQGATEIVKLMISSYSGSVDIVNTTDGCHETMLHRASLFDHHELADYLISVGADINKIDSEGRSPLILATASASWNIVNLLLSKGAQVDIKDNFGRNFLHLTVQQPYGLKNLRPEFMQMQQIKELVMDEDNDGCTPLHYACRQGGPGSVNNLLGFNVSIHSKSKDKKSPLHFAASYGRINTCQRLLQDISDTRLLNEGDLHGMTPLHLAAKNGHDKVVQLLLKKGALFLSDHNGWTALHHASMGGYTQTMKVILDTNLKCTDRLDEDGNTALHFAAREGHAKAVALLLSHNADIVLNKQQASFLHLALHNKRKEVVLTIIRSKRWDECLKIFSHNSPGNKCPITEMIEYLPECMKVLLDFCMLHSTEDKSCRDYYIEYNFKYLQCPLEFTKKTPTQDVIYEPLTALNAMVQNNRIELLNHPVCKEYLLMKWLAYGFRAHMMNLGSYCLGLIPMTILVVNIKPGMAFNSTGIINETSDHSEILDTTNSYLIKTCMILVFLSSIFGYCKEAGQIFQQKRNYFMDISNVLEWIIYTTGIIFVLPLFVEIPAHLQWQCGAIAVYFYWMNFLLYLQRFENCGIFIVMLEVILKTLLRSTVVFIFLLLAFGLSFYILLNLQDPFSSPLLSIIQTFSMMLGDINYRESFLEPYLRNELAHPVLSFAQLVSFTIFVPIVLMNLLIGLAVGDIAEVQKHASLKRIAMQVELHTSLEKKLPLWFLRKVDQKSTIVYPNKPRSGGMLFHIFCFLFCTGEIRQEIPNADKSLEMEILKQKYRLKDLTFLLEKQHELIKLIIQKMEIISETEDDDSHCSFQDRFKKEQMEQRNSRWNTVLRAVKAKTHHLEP

- AUCt [1]: 4980 ng·h/mL
- IC50 [4]: 16.5 nM
- remaining at 1 h, 1 µM [5]: 42%
- Cmax [6]: 1090 ng/mL
- remaining at 1 h, 1 µM [7]: 67%
- inhibition [8]: 27.7%
- remaining at 1 h, 1 µM [10]: 79%
- inhibition [11]: 23.5%
- inhibition [13]: 38.8%
- Tmax [14]: 1 h
- IC50 [15]: > 1000 nM
- remaining at 1 h, 1 µM [19]: 81%
- Drug uptake [20]: Active
- IC50 [21]: 8.9 nM
- remaining at 1 h, 1 µM [22]: 72%
Structure (SMILES): O=C(Nc1ccc(OC(F)(F)F)cc1)N1CCC2(CC1)C[C@@H](O)c1cccc(Cl)c1O2
- inhibition [2]: Dose-dependent effect
- Efficacy [3]: 65%
- Efficacy [9]: 39%
- Efficacy [12]: 100%
- Efficacy [16]: 74%
- Efficacy [17]: 66%
- Efficacy [18]: 72%
